Test results as given in publication PMC9716260 (Cancer Discovery, 2022).

What was measured:
[1] = system: BRG1/BRM; experiment: Immunoblot for BRG1/BRM and cleaved PARP in degrader-treated neurospheres; type: cell-based, human
Summary of the method: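 BT869, HSJD-DIPG007 and SU-DIPGXIIIP* neurospheres were collected 24, 48 and 72 h after rising degrader concentrations; SU-DIPGXIIIP* was also collected at 6 h. SU-DIPGXIIIP* gave nuclear extracts; the other two gave whole-cell lysates in NP-40/deoxycholate/SDS buffer with protease and phosphatase inhibitors. Blots were blocked in 5% milk/TBST, then BRG1, BRM, PARP, cleaved PARP, GAPDH and H3 antibodies at 1:1,000 overnight at 4°C, then HRP secondary 1 h at RT, then ECL.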

[2] = system: BRG1 binding sites in BT869 (H3.3K27M-glioma) neurospheres; experiment: ATAC-seq chromatin accessibility in drug-treated BT869 neurospheres; type: cell-based, human; conditions: BT869, 1 μmol/L, 24 and 48 hours
Summary of the method: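 BT869 neurospheres were exposed to DMSO or 1 μmol/L BRG1/BRM inhibitor or degrader and collected 24 or 48 h later without FACS enrichment of viable cells. Bulk ATAC-seq was run as two biological replicates, each with two technical replicates. Genes linked to differentially accessible peaks were overlapped with single-cell H3K27M glioma metaprograms.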

[3] = system: SW-13 BRG1/BRM-deficient adrenocortical carcinoma cell line; experiment: Cell viability in BRG1/BRM-deficient control cell line; type: cell-based; conditions: Homo sapiens, SW13
Summary of the method: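 SW-13 cells were dosed with test compound at 24 and 96 h after plating, across 10 nmol/L to 10 μmol/L. Viability was read by CellTiter-Glo 7 days after drug exposure. Concentrations were log10-transformed and responses normalized to DMSO controls. Log IC50 was interpolated from a variable-slope least-squares fit.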

[4] = target: BRG1 (Homo sapiens, UniProt P51532); experiment: SILAC quantitative proteomics in BT869 neurospheres; type: cell-based; conditions: BT869, 1 μmol/L, 2 days of treatment
Summary of the method: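 BT869 cells were SILAC-labelled for 5 passages in custom TSM medium with heavy (13C615N2 lysine, 13C615N4 arginine) or light amino acids; incorporation was >95%. Cells (1.5 × 106) were seeded 1 day ahead, then given DMSO (light) or 1 μmol/L degrader (heavy) for 48 h. Lysis was in RIPA with protease inhibitors, benzonase and 1 mmol/L DTT. BCA-matched lysates were mixed 1:1. Significance came from a heteroscedastic two-tailed t test.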

[5] = Pharmacokinetic study, drug in plasma and brain after intraperitoneal dose; type: in vivo, CD1 mice; conditions: after intraperitoneal administration, mass spectrometry
Summary of the method: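 Female CD1 mice, three per time point, received a single i.p. dose of test compound in 10% hydroxypropyl β-cyclodextrin in sterile water. Plasma and brain were collected at 30 min, 2 h and 4 h and quantified by LC/MS-MS. Parameters came from a noncompartmental model.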

[6] = system: BT869 (H3.3K27M-glioma) subcutaneous tumors; experiment: Subcutaneous xenograft, BT869; type: in vivo, NSG mice
Summary of the method: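 Female NSG mice aged about 6–8 weeks were implanted with BT869 cells, 3 × 10^6 in PBS/Matrigel, into the right flank. Groups of 10 received the degrader at 50 mg/kg i.p. daily or vehicle for up to 60 days. BRG1 immunostaining was scored as nuclear DAB OD mean.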

[7] = Kinetic solubility analysis; type: physicochemical; conditions: PBS, pH 7.4, aqueous buffer, kinetic from dmso stock
Summary of the method: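 Test compound as a 10 mmol/L DMSO stock was diluted into 50 mmol/L PBS, pH 7.4, to a final 200 μmol/L. This was done in the lower chamber of filter vials by a contract laboratory.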

[8] = Plasma level after a single subcutaneous injection; type: in vivo; conditions: single subcutaneous injection of 50 mg/kg

Chain of BRG1 (P51532 whole entry): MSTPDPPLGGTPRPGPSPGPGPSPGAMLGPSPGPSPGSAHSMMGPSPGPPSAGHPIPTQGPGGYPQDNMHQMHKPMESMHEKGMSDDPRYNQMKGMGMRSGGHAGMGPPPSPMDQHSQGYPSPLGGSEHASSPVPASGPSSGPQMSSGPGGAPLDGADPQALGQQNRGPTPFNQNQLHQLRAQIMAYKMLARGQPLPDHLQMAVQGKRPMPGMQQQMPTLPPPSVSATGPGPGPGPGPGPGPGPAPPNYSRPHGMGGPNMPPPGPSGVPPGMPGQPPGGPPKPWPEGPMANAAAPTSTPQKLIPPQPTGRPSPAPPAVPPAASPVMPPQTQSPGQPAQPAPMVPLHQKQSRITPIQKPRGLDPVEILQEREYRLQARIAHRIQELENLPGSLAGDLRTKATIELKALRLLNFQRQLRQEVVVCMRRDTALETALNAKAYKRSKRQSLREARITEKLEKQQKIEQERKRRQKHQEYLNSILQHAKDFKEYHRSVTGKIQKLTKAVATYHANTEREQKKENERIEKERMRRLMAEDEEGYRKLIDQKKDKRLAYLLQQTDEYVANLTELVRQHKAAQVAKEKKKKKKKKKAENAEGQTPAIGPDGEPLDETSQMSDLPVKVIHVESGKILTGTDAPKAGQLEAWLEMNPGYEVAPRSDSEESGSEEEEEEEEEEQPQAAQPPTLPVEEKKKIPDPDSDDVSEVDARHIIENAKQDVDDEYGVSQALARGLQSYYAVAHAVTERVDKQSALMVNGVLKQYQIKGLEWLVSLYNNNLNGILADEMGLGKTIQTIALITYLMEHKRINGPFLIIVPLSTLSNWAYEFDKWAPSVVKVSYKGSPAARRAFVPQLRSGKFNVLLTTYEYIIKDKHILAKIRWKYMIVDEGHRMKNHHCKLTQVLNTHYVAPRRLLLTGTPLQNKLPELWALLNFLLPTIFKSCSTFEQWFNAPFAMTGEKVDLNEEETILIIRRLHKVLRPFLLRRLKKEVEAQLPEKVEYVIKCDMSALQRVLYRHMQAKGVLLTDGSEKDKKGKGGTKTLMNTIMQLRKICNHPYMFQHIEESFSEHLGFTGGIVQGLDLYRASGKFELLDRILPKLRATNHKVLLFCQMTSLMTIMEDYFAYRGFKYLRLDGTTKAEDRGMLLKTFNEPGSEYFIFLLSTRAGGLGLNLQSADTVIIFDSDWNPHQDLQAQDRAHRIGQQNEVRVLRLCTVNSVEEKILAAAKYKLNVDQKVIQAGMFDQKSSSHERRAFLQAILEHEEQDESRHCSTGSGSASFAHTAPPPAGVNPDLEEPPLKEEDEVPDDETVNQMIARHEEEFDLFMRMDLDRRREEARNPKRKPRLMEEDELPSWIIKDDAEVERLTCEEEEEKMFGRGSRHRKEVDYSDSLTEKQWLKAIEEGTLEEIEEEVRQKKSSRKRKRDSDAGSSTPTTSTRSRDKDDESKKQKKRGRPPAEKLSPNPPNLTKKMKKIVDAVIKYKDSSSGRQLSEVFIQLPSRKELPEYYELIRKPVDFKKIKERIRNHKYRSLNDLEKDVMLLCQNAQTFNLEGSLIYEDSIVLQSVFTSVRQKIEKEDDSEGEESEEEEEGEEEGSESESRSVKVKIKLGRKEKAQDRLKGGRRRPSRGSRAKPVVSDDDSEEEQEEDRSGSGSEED

Row | SMILES | Time to degradation of BRG1/BRM ([1]; SU-DIPGXIIIP* cells) | Lowest concentration degrading BRG1/BRM ([1]; SU-DIPGXIIIP* cells, 6 hours) | DNA accessibility at BRG1 binding sites (ATAC-seq) [2] | IC50 [3] | Proteins degraded (SILAC) [4] | Time to complete degradation of BRG1/BRM ([1]; BT869 cells) | Time to complete degradation of BRG1/BRM ([1]; HSJD-DIPG007 cells) | Time to complete degradation of BRG1/BRM ([1]; SU-DIPGXIIIP* cells) | Blood–brain barrier penetrance [5] | Degradation of BRG1 in treated tumors ([6]; BT869 s.c., 50 mg/kg i.p. daily, versus vehicle) | Body weight and toxic effects (plasma, liver, spleen) ([6]; mice treated for 45 days, Compound 14 20 mg/kg i.p. daily, JQ-dS-4 50 mg/kg i.p. daily) | solubility at 24 h [7] | Plasma levels [8] | Plasma levels ([8]; converted from ng/mL)
1 | Cc1ncsc1-c1ccc([C@H](C)NC(=O)[C@@H]2C[C@@H](O)CN2C(=O)[C@@H](NC(=O)CN2CCN(c3cc(-c4ccccc4O)nnc3N)CC2)C(C)(C)C)cc1 [AU-15330, reference compound] | ≤ 6 h | 500 nmol/L | decrease in DNA accessibility at BRG1 binding sites | – | – | – | – | – | – | – | – | – | – | –
2 | O=C1CCC(N2C(=O)c3cccc(NCCCCNC(=O)c4cccc(C#Cc5cc(NC(=O)Nc6ccnc(Cl)c6)ccn5)c4)c3C2=O)C(=O)N1 (stereo not drawn) [JQ-dS-4, 3-((4-(3-(2-chloropyridin-4-yl)ureido)pyridin-2-yl)ethynyl)-N-(4-((2-(2,6-dioxopiperidin-3-yl)-1,3-dioxoisoindolin-4-yl)amino)butyl)benzamide] | – | – | decrease in DNA accessibility at BRG1 binding sites | 6 µM | BRG1 was one of the top significant proteins degraded | 48 h | 72 h | 72 h | limited penetration into brain tissue | negligible degradation of BRG1 | did not observe any significant changes in body weight or toxic effects | < 1.56 µM | 240 ng/mL | ~300 nM
